Published values of several laboratories.
Protocols differ between the studies behind these lines.
UGT1A4: UDP-glucuronosyltransferase 1A4 (UGT1A4, Homo sapiens, UniProt P22310)
CYP2C19: Cytochrome P450 2C19 (CYP2C19, Homo sapiens, UniProt P33261)

| SMILES | tested on | assay | test system | setting | measurement | value |
| --- | --- | --- | --- | --- | --- | --- |
| N=C(N)NCc1ccc(NC(=O)c2ccc(C(=O)Nc3cnc(C4=CCN(C(=N)N)CC4)cn3)cc2)cc1 | NIH3T3 | cell growth or viability, MTS |  | 24 h | CC50 | > 585 µM |
| CC(=O)c1cc(C(=O)N[C@@H](C)Cn2ccc(-c3ccc(C#N)c(Cl)c3)n2)[nH]n1 | UGT1A4 | enzyme activity, inhibitor | human, liver microsomes |  | IC50 | > 50 µM |
| O=C(Nc1c2c(cc3c1CCC3)CCC2)NS(=O)(=O)/C=C/c1nccs1 | CYP2C19 | enzyme activity, inhibitor | human, liver microsomes | 10 µM, pH 7.4 | inhibition | 10.7% |
| N=C(N)N1CC=C(c2ccc(NC(=O)c3ccc(C4=CCN(C(=N)N)CC4)cc3)cc2)CC1 | NIH3T3 | cell growth or viability, MTS |  | 24 h | CC50 | 41 µM |
| NC(=O)C1CCCN1C(=O)Cc1ccc(N(CCCO)Cc2cnc3nc(N)nc(N)c3n2)cc1 (stereo not shown) | CYP2C19 | enzyme activity, inhibitor, luciferase |  | 10 µM | inhibition | -4.55% |
| C[C@@H]1C[C@H](c2ccc(Br)cc2)c2c(cc3ccccn23)C(=O)O1 (racemic) | HFF-1 | cell growth or viability, resazurin |  | 72 h | CC50 | 0.92 µM |
| [11CH3]Oc1cccc(CCc2cc(O)c(=O)[nH]n2)c1 | ATP-dependent translocase ABCB1 (Abcb1a, Mus musculus, UniProt P21447) |  | mouse, brain | 5 min | tracer uptake | 0.43 %ID/g |
| CN(CCC(=O)O)C(=O)c1ccc2c(c1)CC[C@@H]1[C@@H]2CC[C@]2(C)C(c3cncc(F)c3)=CC[C@@H]12 | UGT1A4 | enzyme activity, inhibitor |  |  | IC50 | > 30 µM |
| C[C@H](O)c1cc(C(=O)N[C@@H](C)Cn2ccc(-c3ccc(C#N)c(Cl)c3)n2)n[nH]1 | UGT1A4 | enzyme activity, inhibitor | human, liver microsomes |  | IC50 | > 100 µM |
| CCOC(=O)C1CCCN1C(=O)c1ccc(NCc2cnc3nc(N)nc(N)c3n2)cc1 (stereo not shown) | CYP2C19 | enzyme activity, inhibitor, luciferase |  | 10 µM | inhibition | -16.2% |
| N=C(N)NCc1ccc(NC(=O)C23CCC(C(=O)Nc4ccc(C5=CCN(C(=N)N)CC5)cc4)(CC2)CC3)cc1 | NIH3T3 | cell growth or viability, MTS |  | 24 h | CC50 | 439 µM |
| COC(=O)C1CCN(C(=O)c2ccc(N(CCCO)Cc3cnc4nc(N)nc(N)c4n3)cc2)CC1 | CYP2C19 | enzyme activity, inhibitor, luciferase |  | 10 µM | inhibition | -9.48% |
| COc1cc2c3c(n(CCCN4CCOCC4)c(=O)c2cc1OC)-c1cc2c(cc1C3=O)OCO2 |  |  | male beagle dog, plasma | intravenous, 10 mg/m², infusion | Cmax | 106 ng/mL |
